Structures can show the parent of a compound that is named as a salt.
What was measured:
[1] = target: human serum albumin (HSA) Site I (Homo sapiens, UniProt P02768); experiment: Displacement of the Site I-selective fluorescent probe DNSA from HSA; format: binding; details: for Site I binding (DNSA displacement), result in words: 10 µM HSA, 20 µM DNSA, pH 7.4, 25°C, numeric EC50 values only in Figures 4-6; for fluorescence of the site I probe, DNSA: at higher concentrations of ligand
Summary of the method: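 Fatty acid- and globulin-free HSA in 0.1 M potassium phosphate, pH 7.4, with DNSA probe and increasing ligand concentrations (DMSO stocks; final DMSO <0.8% v/v; DMSO-only controls). Fluorescence read after 5 min at 25°C, ex 350/em 460 nm. Triplicates, each averaging six readings, as % of control.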

HSA [2] = details: cited from earlier work
HSA [3] = details: cited from earlier work; remark: listed apart in the source
human serum albumin = details: HSA binding, previously published; cited from earlier work

Chain of human serum albumin (HSA) Site I (P02768 25-609): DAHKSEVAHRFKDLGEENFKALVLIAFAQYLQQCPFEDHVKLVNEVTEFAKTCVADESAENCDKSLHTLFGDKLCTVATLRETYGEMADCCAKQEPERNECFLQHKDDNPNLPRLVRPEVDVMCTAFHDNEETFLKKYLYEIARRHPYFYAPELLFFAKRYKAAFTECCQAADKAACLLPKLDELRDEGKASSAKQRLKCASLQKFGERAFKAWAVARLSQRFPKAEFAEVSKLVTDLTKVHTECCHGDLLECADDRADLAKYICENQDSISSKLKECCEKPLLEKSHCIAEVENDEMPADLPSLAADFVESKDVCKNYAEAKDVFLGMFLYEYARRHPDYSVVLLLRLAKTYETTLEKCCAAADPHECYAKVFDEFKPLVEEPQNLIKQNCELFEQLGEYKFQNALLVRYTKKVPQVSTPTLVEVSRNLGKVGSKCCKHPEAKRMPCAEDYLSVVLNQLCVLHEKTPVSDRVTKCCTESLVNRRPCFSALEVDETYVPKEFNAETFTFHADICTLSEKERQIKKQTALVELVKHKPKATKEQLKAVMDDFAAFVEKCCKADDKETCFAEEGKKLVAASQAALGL

Row | SMILES | Site I binding (DNSA displacement), result in words [1] | binding to Site II (HSA [2]) | binding to Sudlow Site I (HSA [2]) | also measured
1 | Oc1ccc(-c2ccc(Cl)cc2)cc1 [4’-OH-PCB 3] | significant binding |  |  | 
2 | Oc1ccc(-c2cc(Cl)ccc2Cl)cc1 [4’-OH-PCB 9] | no significant binding |  |  | 
3 | O=S(=O)(O)Oc1ccc(-c2ccc(Cl)cc2)cc1 [4’-PCB 3 sulfate] | significant binding |  |  | 
4 | O=S(=O)(O)Oc1ccc(-c2ccc(Cl)c(Cl)c2)cc1 [4’-PCB 12 sulfate] | no significant binding |  |  | 
5 | O=S(=O)(O)Oc1ccc(-c2ccc(Cl)c(Cl)c2)c(Cl)c1 [4’-PCB 33 sulfate] |  |  |  | fluorescence of the site I probe, DNSA [1]: increased
6 | O=S(=O)(O)Oc1ccc(-c2ccc(Cl)c(Cl)c2)cc1Cl [4’-PCB 35 sulfate] | lack of interaction |  |  | fluorescence of the site I probe, DNSA [1]: increased
7 | Clc1ccc(-c2cc(Cl)c(Cl)cc2Cl)cc1Cl [PCB 118] |  | no binding | bound with high affinity | 
8 | Clc1cc(Cl)c(-c2cc(Cl)c(Cl)cc2Cl)cc1Cl [PCB 153] |  | no binding | bound with high affinity | HSA binding site (HSA [3]): bound to a single site of HSA, Sudlow Site II
9 | Clc1ccc(-c2cc(Cl)c(Cl)c(Cl)c2)cc1Cl [compound 126] |  | no binding | bound with high affinity | 
10 | O=C(O)c1ccccc1Nc1cccc(C(F)(F)F)c1 [flufenamic acid] |  |  |  | Ka (human serum albumin): 156000 M⁻¹
